≈ marks a conversion by molar mass, not a printed value.
Columns and labels:
[1] = Permeability of the compound at pH 7.4 after 30 mins by PAMPA; assay type: ADME; conditions: read-out: permeability
Outline: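 PAMPA at pH 7.4. A 10 mM DMSO stock is diluted into system solution buffer; its UV spectrum serves as reference. Membrane painted with GIT lipid, acceptor chamber holds acceptor solution buffer. Sandwich stirred for 30 min, aqueous boundary layer set to 40. Donor and acceptor UV spectra read at 250–500 nm. Permeability coefficient from the AUCs of reference, donor and acceptor. Single experiment in triplicate.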

HepG2 = assay: Cytotoxicity against human HepG2 cells assessed as intracellular ATP level after 72 hrs by Celltiter-Glo luminescent assay; assay type: cell-based; conditions: HepG2, 72 h
Plasmodium falciparum [2] = assay: Antimalarial activity against chloroquine-resistant Plasmodium falciparum K1 infected in human erythrocytes assessed as reduction in parasitemia after 72 hrs by spectrophotometry; assay type: functional, organism-based; conditions: K1, 72 h
[3] = Dissociation constant, pKa of the compound; assay type: physicochemical
[4] = Ratio of EC50 for human HepG2 cells to EC50 for Plasmodium falciparum 3D7 infected in human erythrocytes
[5] = Ratio of EC50 for human HepG2 cells to EC50 for Plasmodium falciparum K1 infected in human erythrocytes
Plasmodium falciparum [6] = assay: Antimalarial activity against chloroquine-sensitive Plasmodium falciparum 3D7 infected in human erythrocytes assessed as reduction in parasitemia after 72 hrs by spectrophotometry; assay type: functional, organism-based; conditions: 3D7, 72 h
[7] = Solubility of the compound at pH 7.4 after 18 hrs by UV spectroscopic analysis; assay type: physicochemical; conditions: buffer
Outline: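 Kinetic solubility. A 10 mM stock is diluted 1:100 into PBS pH 7.4 and incubated 18 h at room temperature, then filtered; the filtrate is mixed 1:1 with 1-propanol. UV spectrum (250–500 nm) compared by AUC with a 1-propanol/PBS reference. Single experiment in triplicate.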

Plasmodium falciparum [8] = assay: Ratio of EC50 for chloroquine-resistant Plasmodium falciparum K1 infected in human erythrocytes to EC50 for chloroquine-sensitive Plasmodium falciparum 3D7 infected in human erythrocytes; assay type: functional

Structure (SMILES) | Papp at 0.5 h [1] [×10⁻⁶ cm/s] | EC50 (HepG2) [nM] | EC50 (Plasmodium falciparum [2]) [nM] | pKa [3] | Ratio EC50 [4] | Ratio EC50 [5] | EC50 (Plasmodium falciparum [6]) [nM] | solubility at 18 h [7] [µM] | Ratio EC50 (Plasmodium falciparum [8])
COc1cccc(CNCCCNc2ccnc3cc(Cc4ccc(F)cc4Cl)ccc23)c1O | 23 | 2350 | 5140 | 9.47 | 185.4 | 0.5 | 13 | 4.2 (≈ 2.02 µg/mL) | 404.4
COc1cccc(CNCCCNc2ccnc3cc(Oc4cccc(N(C)C)c4)ccc23)c1O | 317 | 7300 | 2040 | 9.28 | 765 | 4 | 10 | 14.5 (≈ 6.85 µg/mL) | 215.1
COc1cccc(CNCCCNc2ccnc3cc(Cc4cccc(C(F)(F)F)c4)ccc23)c1O | 23 | 1720 | 2190 | 9.47 | 69 | 0.8 | 25 | 4.2 (≈ 2.08 µg/mL) | 87.9
c1ccc(Oc2ccc3c(NCCCNCc4ccc5c(c4)OCO5)ccnc3c2)cc1 | 317 | 2700 | 78 | 9.28 | 149 | 34 | 18 | 14.5 (≈ 6.2 µg/mL) | 4.3
Fc1ccc(-c2ccc3c(NCCCNCc4ccc5c(c4)OCO5)ccnc3c2)cc1 | 237 | 8770 | 35 | 9.47 | 495.4 | 252 | 18 | 32 (≈ 13.7 µg/mL) | 2
Fc1ccc(Oc2ccc3c(NCCCNCc4ccco4)ccnc3c2)cc1 | 317 | 16000 | 96 | 9.28 | 611 | 167 | 26 | 14.5 (≈ 5.68 µg/mL) | 3.6
CCC(CC)c1ccc2c(NCCCNCc3ccc4c(c3)OCO4)ccnc2c1 | 23 | 6350 | 1060 | 9.47 | 235.1 | 6 | 27 | 4.2 (≈ 1.7 µg/mL) | 39.5
COc1ccc(F)cc1CNCCCNc1ccnc2cc(-c3cc(C(F)(F)F)cc(C(F)(F)F)c3)ccc12 | 237 | 870 | 812 | 9.47 | 9.4 | 1.1 | 92 | 32 (≈ 17.6 µg/mL) | 8.8
COc1cccc(CNCCCNc2ccnc3cc(Cc4ccc(C#N)cc4)ccc23)c1O | 23 | 7150 | 5440 | 9.47 | 674.8 | 1.3 | 11 | 4.2 (≈ 1.9 µg/mL) | 514
COc1cccc(Oc2ccc3c(NCCCNCc4ccc5c(c4)OCO5)ccnc3c2)c1 | 317 | 14100 | 600 | 9.28 | 1178 | 24 | 12 | 14.5 (≈ 6.63 µg/mL) | 50
COc1cccc(CNCCCNc2ccnc3cc(Cc4ccc(F)cc4)ccc23)c1O | 23 | 4780 | 7150 | 9.47 | 316.6 | 0.7 | 15 | 4.2 (≈ 1.87 µg/mL) | 473.5
COc1cccc(CNCCCNc2ccnc3cc(CCc4ccccc4)ccc23)c1O | 23 | 6800 | 5520 | 9.47 | 400 | 1.2 | 17 | 4.2 (≈ 1.85 µg/mL) | 324.5
CC(C)CCc1ccc2c(NCCCNCc3ccco3)ccnc2c1 | 23 | 11200 | 4600 | 9.47 | 63.7 | 2.4 | 176 | 4.2 (≈ 1.48 µg/mL) | 26.1
c1cc(NCCCNCc2ccc3c(c2)OCO3)c2ccc(C3CCCCC3)cc2n1 | 23 | 3020 | 4710 | 9.47 | 23.6 | 0.6 | 128 | 4.2 (≈ 1.75 µg/mL) | 36.7
CN(C)c1cccc(Oc2ccc3c(NCCCNCc4ccco4)ccnc3c2)c1 | 317 | 16000 | 155 | 9.28 | 588 | 103 | 27 | 14.5 (≈ 6.04 µg/mL) | 5.7
COc1ccc(F)cc1CNCCCNc1ccnc2cc(-c3cccc4ccccc34)ccc12 | 237 | 16000 | 1030 | 9.47 | 13.9 | 15.5 | 1150 | 32 (≈ 14.9 µg/mL) | 0.9
COc1cccc(CNCCCNc2ccnc3cc(CC4CCCCC4)ccc23)c1O | 23 | 970 | 2610 | 9.47 | 19.6 | 0.4 | 50 | 4.2 (≈ 1.82 µg/mL) | 52.7
COc1ccc(F)cc1CNCCCNc1ccnc2cc(CC3CCCCC3)ccc12 | 23 | 1830 | 687 | 9.47 | 13.3 | 2.7 | 138 | 4.2 (≈ 1.83 µg/mL) | 5
COc1cccc(CNCCCNc2ccnc3cc(-c4ccc(F)cc4)ccc23)c1O | 237 | 6840 | 854 | 9.47 | 742.9 | 8 | 9 | 32 (≈ 13.8 µg/mL) | 92.8
c1cc(NCCCNCc2ccc3c(c2)OCO3)c2ccc(CC3CCCCC3)cc2n1 | 23 | 6290 | 701 | 9.47 | 155.2 | 9 | 41 | 4.2 (≈ 1.81 µg/mL) | 17.3
COc1ccc(F)cc1CNCCCNc1ccnc2cc(-c3ccc(C(F)(F)F)cc3)ccc12 | 237 | 5190 | 89 | 9.47 | 96.8 | 58.4 | 54 | 32 (≈ 15.5 µg/mL) | 1.7
FC(F)(F)c1ccc(-c2ccc3c(NCCCNCc4ccc5c(c4)OCO5)ccnc3c2)cc1 | 237 | 1890 | 98 | 9.47 | 74.5 | 19.2 | 25 | 32 (≈ 15.3 µg/mL) | 3.9
COc1cccc(CNCCCNc2ccnc3cc(Cc4ccc5c(c4)OCO5)ccc23)c1O | 237 | 1140 | 50 | 9.47 | 135.4 | 22.7 | 8 | 32 (≈ 15.1 µg/mL) | 6
COc1cccc(Oc2ccc3c(NCCCNCc4cccc(OC)c4O)ccnc3c2)c1 | 317 | 5300 | 3030 | 9.28 | 74 | 2 | 72 | 14.5 (≈ 6.66 µg/mL) | 42
COc1cccc(CNCCCNc2ccnc3cc(Oc4ccccc4)ccc23)c1O | 317 | 6800 | 1840 | 9.28 | 450 | 4 | 15 | 14.5 (≈ 6.23 µg/mL) | 122
c1coc(CNCCCNc2ccnc3cc(Cc4ccc5c(c4)OCO5)ccc23)c1 | 237 | 6500 | 46 | 9.47 | 340.2 | 142.2 | 19 | 32 (≈ 13.3 µg/mL) | 2.4
COc1ccc(F)cc1CNCCCNc1ccnc2cc(Oc3ccc(F)cc3)ccc12 | 317 | 6600 | 135 | 9.28 | 22 | 49 | 297 | 14.5 (≈ 6.52 µg/mL) | 0.5
c1cc(NCCCNCc2ccc3c(c2)OCO3)c2ccc(Cc3ccc4c(c3)OCO4)cc2n1 | 237 | 4790 | 27 | 9.47 | 185 | 178.8 | 26 | 32 (≈ 15 µg/mL) | 1
